From PubChem BioAssay
ARNT-TACC3 inh – disruptors of ARNT/TACC3 protein interaction, primary screen, biochemical, AlphaScreen, single concentration; AlphaScreen His-ARNT PAS-B/GST-TACC3 binding, luminescence; TACC3 fragment carries E629A point mutation; 390,000 compounds, 0.66% hits; Transforming acidic coiled-coil-containing protein 3 (Homo sapiens), Q9Y6A5; inhibition, % at 9.99 µM;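 active = mean inhibition of replicates at least 50% and at least half of replicates each reaching 50%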;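 also: 0% = complete ARNT plus TACC3 wells and 100% = ARNT alone without TACC3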
Cardiac RTF inh – cardiac RTF calcium sensitivity inhibitors, primary screen, biochemical, IANBD-TnC fluorescence, EC70 calcium; IANBD-labeled cardiac RTF, Ca2+ fluorescence; 340,000 compounds, 0.12% hits; inhibition, % at 7.15 µM; Troponin I, cardiac muscle (Homo sapiens) + Troponin T, cardiac muscle (Homo sapiens) + …;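 active = inhibition above the mean inhibition of all tested compounds plus 3 SD, cut at about 17% in these data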;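 also: assay run at fixed EC70 calcium of 1.6 mM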
Efflux pump mplx – inhibitors of Candida efflux pumps in yeast, primary screen, S. cerevisiae, Nile Red, multiplex. 330,000 compounds, 0.44% hits. S. cerevisiae Candida pump triplex. inhibition, % at 10 µM;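 active = plate passing quality check with inhibition over a set limit, or well fluorescence over plate mean plus 4 SD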;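 also: Nile Red retained in pooled yeast measured as flow cytometry median fluorescence; 0% = buffer negative control and 100% = Enniatin B positive control; higher means more Nile Red kept so more efflux inhibition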
SUMO Mot1 rescue – yeast Mot1-301 growth rescue at high temperature, primary screen, SUMOylation pathway inhibitor project, S. cerevisiae, ATP luminescence, 38.5C | S. cerevisiae Mot1-301 growth rescue; percent above DMSO median, 100 means doubled | growth rescue, % at 18.8 µM | 320,000 compounds, 1% hits | AID 2716, 2010;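 active = every valid replicate shows activation above 250% relative to neutral control wells; inactive = the rest, any valid replicate at or below 250%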;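 also: OY570 slx delta 5 strain wells were the positive control but not used for scaling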
UCH37 inh – inhibitors of human UCH37 deubiquitinase, primary screen, biochemical, Ub-AMC cleavage, fluorescence; Ubiquitin carboxyl-terminal hydrolase isozyme L5 (Homo sapiens), Q9Y5K5; purified proteasome/UCH37; inhibition, % (no concentration beside the values); 330,000 compounds, 0.33% hits; AID 588478, 2011;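 active = mean inhibition over replicate wells above about 20%, limit read from the data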;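 also: 0% = compound-free wells with enzyme and 100% = wells lacking proteasome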
Target sequence (Q9Y5K5 whole entry, looked up): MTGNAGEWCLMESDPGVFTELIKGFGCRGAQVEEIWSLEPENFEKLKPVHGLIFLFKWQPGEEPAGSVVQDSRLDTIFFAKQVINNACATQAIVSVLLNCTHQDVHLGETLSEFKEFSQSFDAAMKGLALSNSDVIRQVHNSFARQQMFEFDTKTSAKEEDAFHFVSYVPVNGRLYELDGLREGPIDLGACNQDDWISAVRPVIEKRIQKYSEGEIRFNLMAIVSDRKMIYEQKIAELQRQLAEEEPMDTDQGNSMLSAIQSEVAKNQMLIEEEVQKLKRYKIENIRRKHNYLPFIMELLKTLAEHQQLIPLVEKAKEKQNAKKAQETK
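assay system = human UCH37 enzyme supplied as purified proteasome complex | amount = proteasome at 0.15 nM in the dispensed enzyme solution | schedule = 30 min compound-proteasome preincubation then 25 min substrate reaction, room temperature | measured by = fluorescence, ex 355 nm, em 460 nm | benchmarks = no-proteasome wells (full inhibition) and compound-free wells (no inhibition)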
RTF Ca sens act – cardiac RTF calcium sensitivity activators, primary screen, biochemical, IANBD-TnC fluorescence, EC20 calcium; IANBD-labeled TnC RTF fluorescence at EC20 calcium; 0% EC20 calcium, 100% full calcium; 340,000 compounds, 0.24% hits; activation, % at 7.2 µM;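 active = activation above the mean over all tested compounds plus 3 SD, cut at about 30% in these data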;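 also: rise in fluorescence read as greater calcium sensitivity of cardiac thin filaments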
Mot1 SUMO dose – growth restoration of Mot1-301 yeast on galactose, dose response, SUMO pathway inhibitor project, whole organism, S. cerevisiae, ATP luminescence, cherry-picked samples. S. cerevisiae Mot1-301 galactose growth, 24 h; -100 = growth of slx-deleted rescue strain. shares compounds with SUMO Mot1 rescue. 2,300 tested, under 10 active. growth activity, percent, % at 42 µM. AID 493004, 2010;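 active = Signal drops as the depositor expects, and the fitted half-maximal dose is no more than ten times the top valid tested dose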;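 also: more negative values mean stronger growth rescue toward the control strain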
Starred values were filed as active, the others as inactive; nt = no result given; + = active, no number; [ ] = dose if it differs, or a comment. In the library only some 2.1% were active in any assay of this set; here they are far more common.

SMILES	ARNT-TACC3 inh	Cardiac RTF inh	Efflux pump mplx	SUMO Mot1 rescue	UCH37 inh	RTF Ca sens act	Mot1 SUMO dose
CON=Cc1cc([N+](=O)[O-])ccc1Sc1ccc(C)cc1	nt	nt	nt	nt	5	nt	nt
CN(C)c1ccc(/C=C/c2cccc[n+]2[O-])cc1	10	nt	0	584*	nt	nt	0
Cc1nnc(NC(=O)c2cccc(S(=O)(=O)N3CCCC3)c2)s1	-3	2	0	576*	6	-2	1
Cc1ccc(C(=O)NN=Cc2sc(=O)n(Cc3cccc(C(=O)O)c3)c2Cl)cc1	nt	nt	nt	nt	1	nt	nt
Cc1cccc(OCC(=O)NN=C/C=C/c2ccco2)c1	nt	nt	nt	nt	8	nt	nt
O=C(NN=Cc1ccc([N+](=O)[O-])o1)C(=O)Nc1ccc(C(=O)O)cc1	nt	nt	nt	nt	12	nt	nt
CCC(=O)NC(c1ccc(OC)c(OC)c1)c1cc(Cl)c2cccnc2c1O (stereo not drawn)	8	-4	nt	nt	1	7	nt
CCCCOCCCNS(=O)(=O)Cc1ccccc1	-11	-10	0	366*	4	-4	0
COc1ccc(CCn2c(N)cc(=O)[nH]c2=O)cc1OC	nt	-2	0	-15	5	-1	nt
CCN(CC)CCNc1ncnc2c1[nH]c1ccc(OC)cc12	nt	nt	0	+	-20	nt	1
COc1ccc(CCNC(=O)c2ccc([N+](=O)[O-])cc2)cc1	-2	9	0	96	4	3	nt
CCOc1cc(C=NNC(=O)Cc2ccccc2)ccc1OCC(=O)Nc1ccc(C)c(C)c1	nt	nt	nt	nt	-6	nt	nt
COc1ccc(C(=O)Nc2cccc(C(C)=NNC(=O)c3ccoc3C)c2)cc1OC	nt	nt	nt	nt	-1	nt	nt
CC(=O)CSc1ncnc2sc3c(c12)CCCC3	-3	-7	0	712*	0	1	0
CCc1cc(C(Cc2ccccn2)=NNc2ccccc2)c(O)cc1O	nt	nt	nt	nt	8	nt	nt
COc1ccc(C(=O)c2c(C)c3cc(C)ccc3n2CC(O)CN2CCOCC2)cc1 (stereo not drawn)	14	5	0	924*	2	-8	-1[21 µM]
CC1(C)NC(=O)N(CCCOc2ccccc2Br)C1=O	nt	-1	0	+	nt	7	0
COc1ccc(N=C2S/C(=C\c3ccc(OC(C)C(=O)O)c(OC)c3)C(=O)N2CCc2c[nH]c3ccccc23)cc1 (stereo not drawn)	-2	14	nt	nt	6	-13	nt
CC(=NO)c1ccn(S(=O)(=O)c2ccc(Cl)cc2)c1	nt	nt	nt	nt	2	nt	nt
O=C(NN=Cc1ccncc1)c1ccc(-n2cccc2)cc1	nt	nt	nt	nt	2	nt	nt
CN(CC(=O)N1CCc2[nH]c3ccc(F)cc3c2C1)CC1OCCO1	nt	nt	0	736*	1	nt	0
CCCNC(=O)Cn1nc(C)n2c(cc3cc(F)ccc32)c1=O	-6	-1	0	+	1	8	0
CN1CCN(CC(=O)N2c3ccccc3C(=O)Nc3cccnc32)CC1	nt	nt	0	+	nt	nt	0
COC(=O)CNC(=O)CSc1ccccn1	-3	0	0	+	3	1	0
COC(=O)[C@@]12CCCCN1[C@H](c1ccc(-c3cccc(Cl)c3)c(OC)c1)[C@H]1C(=O)N(C)C(=O)[C@H]12	-4	11	0	766*	nt	1	0
SMILES	ARNT-TACC3 inh	Cardiac RTF inh	Efflux pump mplx	SUMO Mot1 rescue	UCH37 inh	RTF Ca sens act	Mot1 SUMO dose
O=C(c1ccco1)N1CCN(C(=NS(=O)(=O)c2cccs2)c2ccccc2Cl)CC1	nt	nt	nt	nt	0	nt	nt
COc1ccc(NC(=O)CN(C)CC(=O)NC2CCC(C)CC2)cc1 (stereo not drawn)	-4	-3	0	-11	4	3	nt
COc1ccc(C2Nc3ccccc3NC3=C2C(=O)CC(C)(C)C3)cc1OC (stereo not drawn)	-3	-3	0	4	8	-3	nt
COc1ccc(C(=O)NNC(=S)NC(=O)c2cccc([N+](=O)[O-])c2)cc1	2	2	0	-35	3	-1	nt
CC(C)NC(=O)CCCc1cn(C)c2ccccc12	-6	-8	0	503*	4	-1	1
C/C(C=NNC(=O)c1cccs1)=C/c1ccccc1	nt	nt	nt	nt	4	nt	nt
O=C(NN=Cc1ccc[nH]1)c1cncc(Br)c1	nt	nt	nt	nt	12	nt	nt
COC(=O)c1ccc(NC(=O)CCN2CCN(c3ccccc3)CC2)cc1	nt	-9	0	520*	nt	0	0
CC(=O)N(C)c1ccc(N2CCOCC2)c2c1C(=O)c1ccccc1C2=O	12	5	0	456*	8	0	1
CS(=O)(=O)Nc1nnc(Cc2ccccc2)s1	-9	-7	0	10	3	-2	nt
O=c1c(O)c(-c2cccs2)oc2ccccc12	-11	-11	0	-8	-25	2	nt
COc1ccc(C2=Nn3c(nnc3-c3ccco3)SC2)cc1	35	-5	0	533*	6	0	-1
O=C(c1ccccc1F)N1CCCc2ccccc21	-8	-2	0	495*	1	0	0
CCn1nccc1C(=O)Nc1ccccc1OC	-7	-7	0	747*	-1	-2	0
O=C(Cn1cnc2ccccc2c1=O)c1ccc(OC(F)F)cc1	nt	-9	0	513*	1	0	0
Cc1cc(=O)[nH]c2ccc(S(=O)(=O)Nc3ccccc3)cc12	-3	-4	0	-3	1	4	nt
COc1ccccc1CNC(=O)CCC(=O)Nc1nnc(C(C)C)s1	-2	-6	0	928*	5	2	0
CCOc1ccccc1C(=O)N(Cc1cccs1)C1CCS(=O)(=O)C1 (stereo not drawn)	-3	-3	0	+	5	3	0
COc1ccc(C(CC(=O)O)N2Cc3ccccc3C2=O)cc1 (stereo not drawn)	6	-2	0	-6	3	4	nt
